Assay results: ChEMBL document CHEMBL3232978, “Efficient synthesis of novel glutamate homologues and investigation of their affinity and selectivity profile at ionotropic glutamate receptors” (Bioorg Med Chem Lett, 2014)
pIC50, pKi: −log10 of the molar value.

Key:
Glutamate NMDA receptor [1] = assay: Displacement of [3H]CPP from NMDA receptor in Sprague-Dawley rat brain cortical synaptic membranes after 1 hr by liquid scintillation counting v
[2] = molecular target: Glutamate receptor ionotropic, AMPA (Rattus norvegicus, UniProt P19490+P19491+P19492+P19493); assay: Displacement of [3H]AMPA from AMPA receptor in Sprague-Dawley rat brain cortical synaptic membranes after 1 hr by liquid scintillation counting
Summary of the method: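 Radioligand displacement in rat cortical membranes: [3H]AMPA labelled AMPA receptors and [3H]KA labelled kainate receptors. Results are reported as IC50 for displacement of the radioligand.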

Glutamate NMDA receptor [3] = assay: Displacement of [3H]CGP39653 from NMDA receptor in Sprague-Dawley rat brain cortical synaptic membranes after 1 hr by liquid scintillation counting v
Summary of the method: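 Competition binding on rat cortical membranes, with [3H]CGP39653 labelling NMDA receptor sites. Ki values were derived and expressed as mean pKi ± SEM from three independent experiments. Hill coefficients were also determined.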

[4] = molecular target: Glutamate receptor ionotropic, AMPA (Rattus norvegicus) (UniProt P19491+P19492+P19493+P19490); assay: Displacement of [3H]AMPA from AMPA receptor in Sprague-Dawley rat brain cortical synaptic membranes at 100 uM after 1 hr by liquid scintillation counting
Summary of the method: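 In rat cortical membrane binding, test compounds were applied at a single concentration of 100 µM. Percent displacement of bound [3H]AMPA (AMPA sites) or [3H]KA (kainate sites) was recorded.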

[5] = molecular target: kainate receptor (Rattus norvegicus); assay: Displacement of [3H]KAIN from kainate receptor in Sprague-Dawley rat brain cortical synaptic membranes after 1 hr by liquid scintillation counting
[6] = test system: kainate receptor (Rattus norvegicus); assay: Displacement of [3H]KAIN from kainate receptor in Sprague-Dawley rat brain cortical synaptic membranes at 100 uM after 1 hr by liquid scintillation counting

SMILES	pKi (Glutamate NMDA receptor [1])	pIC50 [2]	pKi (Glutamate NMDA receptor [3])	inhibition [4] [%]	pIC50 [5]	inhibition [6] [%]
N[C@H](CCCC(=O)O)C(=O)O	4.89	–	–	–	–	–
N[C@H](C/C=C/c1cscc1C(=O)O)C(=O)O	–	< 4.00	4.28	5	< 4.00	5
N[C@H](CCCc1cscc1C(=O)O)C(=O)O	–	< 4.00	4.85	5	< 4.00	5
N[C@H](CCCc1ccccc1C(=O)O)C(=O)O	–	< 4.00	4.49	5	< 4.00	5
N[C@H](C/C=C/c1ccccc1C(=O)O)C(=O)O	–	< 4.00	< 4.00	5	< 4.00	5
